Experimental data of several laboratories.
Lines come from different studies, so protocols differ.
PDE10A: cAMP and cAMP-inhibited cGMP 3',5'-cyclic phosphodiesterase 10A (PDE10A, Homo sapiens, UniProt Q9Y233)
SLC6A3: Sodium-dependent dopamine transporter (SLC6A3, Homo sapiens, UniProt Q01959)

`c1ccc2c(Cc3ccc4cnn(C5COC5)c4c3)nccc2c1` has an inhibition of 6% (PDE10A; enzyme activity, inhibitor, FP; 0.1 µM).
`CCOC(=O)[C@@]12C[C@@H]1[C@@H](n1cnc3c(NCCCCCCc4ccccc4)nc(C#Cc4ccc(Cl)s4)nc31)[C@H](O)[C@@H]2O` has an inhibition of 23% (SLC6A3; ligand displacement, radioligand; 10 µM).
For `COc1ccc2ccnc(Cc3ccc(OC)c(OC)c3)c2c1`, the inhibition was 11% (PDE10A; enzyme activity, inhibitor, FP; 0.1 µM).
`OC[C@@]12C[C@@H]1[C@@H](n1cnc3c(NCCCCCCc4ccccc4)nc(I)nc31)[C@H](O)[C@@H]2O` has an inhibition of 79% (SLC6A3; ligand displacement, radioligand; 10 µM).
The inhibition of `Cc1cc(O)c(-c2ccc([C@@H](C)CN(C)C)cc2)c2c1[nH]c(=O)c1sccc12` is reported as 8.12% (Serine/threonine-protein kinase ATR (ATR, Homo sapiens, UniProt Q13535); cell-free assay, inhibitor; 0.1 µM, lysate).
With `COc1cc2ncnc(Cc3cccc(-c4ccccc4)c3)c2cc1OC` the inhibition was 63% (PDE10A; enzyme activity, inhibitor, FP; 0.1 µM).
For `CC(C)C[C@H](NC(=O)[C@@H](NC(=O)[C@@H](NC(=O)[C@@H]1CCCN1C(=O)[C@@H](N)CCC(=O)O)C(C)C)[C@@H](C)O)C(=O)N[C@H](C(=O)O)[C@@H](C)O`, the inhibition was 47.2% (Angiotensin-converting enzyme (ACE, Homo sapiens, UniProt P12821); enzyme activity, inhibitor; 1.4 mM).
With `CN(C)CCOC(=O)COc1ccc(Cl)cc1` the inhibition was 3.65% (Peroxisome proliferator-activated receptor gamma (PPARG, Homo sapiens, UniProt P37231); cell-free assay, TR-FRET; 1 µM).
For `O[C@@H]1[C@H](O)[C@@H]2C[C@@H]2[C@H]1n1cnc2c(NCCC3CC3)ncnc21`, the inhibition was 50% (SLC6A3; transporter uptake, inhibitor, radiometric; HEK293; 20 nM).
With `COc1ccc2c(Cc3cccc(-c4ccccc4)c3)nccc2c1` the inhibition was 3% (PDE10A; enzyme activity, inhibitor, FP; 0.1 µM).
`CNC(=O)[C@@]12C[C@@H]1[C@@H](n1cnc3c(NCc4cccc(Cl)c4)nc(C#Cc4ccc(Cl)s4)nc31)[C@H](O)[C@@H]2O` gave an inhibition of 75% (SLC6A3; ligand displacement, radioligand; 10 µM).
The inhibition of `NC/C(=C\F)COc1cccc(Cn2c(=S)[nH]c(=O)c3[nH]cnc32)c1` is reported as < 50% (D(3) dopamine receptor (DRD3, Homo sapiens, UniProt P35462); ligand displacement, radioligand; 10 µM).
For `C#Cc1cc(-c2cc(Nc3nc(N[C@@H](C)c4ccc(F)cn4)ncc3Cl)n[nH]2)ccc1C=O`, the inhibition was 53.5% (Dual specificity protein kinase CLK4 (CLK4, Homo sapiens, UniProt Q9HAZ1); enzyme activity, inhibitor; 0.2 µM).
`COc1cc2ncnc(Cc3cccc(-c4ccccc4OC)c3)c2cc1OC` has an inhibition of 31% (PDE10A; enzyme activity, inhibitor, FP; 0.1 µM).
The inhibition of `CCOC(=O)[C@@]12C[C@@H]1[C@@H](n1ccc3c(NCCCCCCCc4ccccc4)nc(C#Cc4ccccc4)nc31)[C@H](O)[C@@H]2O` is reported as 25% (SLC6A3; ligand displacement, radioligand; 10 µM).
`COc1ccc(-c2cccc(Cc3ncnc4cc(OC)c(OC)cc34)c2)cc1OC` has an inhibition of 85% (PDE10A; enzyme activity, inhibitor, FP; 0.1 µM).
`N#CC[C@@]12C[C@@H]1[C@@H](n1cnc3c(NCCCCCc4ccccc4)nc(C#Cc4ccc(Cl)s4)nc31)[C@H](O)[C@@H]2O` gave an inhibition of 7% (SLC6A3; ligand displacement, radioligand; 10 µM).
For `CCN1/C(=C/C(C)=O)Sc2ccc(F)cc21`, the inhibition was 1.26% (SLC6A3; ligand displacement, radioligand; 10 µM).
